In one assay the test system is Calf thymus DNA. Kind of assay: Ability to displace ethidium bromide from calf thymus DNA. Type of assay: nucleic-acid assay, Bos taurus. The essentials: (§1)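 Fluorescence displacement. Ethidium bromide 1.6 μM final in 2 mM HEPES, 10 μM EDTA, 9.4 mM NaCl, pH 7.0, then DNA added at 2 μM final (DNA phosphate): calf thymus DNA, poly(dA-dT)·poly(dA-dT) or poly(dG-dC)·poly(dG-dC). Excitation 546 nm, emission 598 nm. Analogue titrated in aliquots. IC50 is the concentration halving ethidium–DNA fluorescence. Trial-to-trial variability generally <5%.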

Assay [1] relates to HeLa. Kind of assay: Ability to cause aggregation of purified HeLa cell DNA. Type of assay: functional. The following applies: Homo sapiens. The method, boiled down:
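HeLa DNA labelled via 3-day culture with 4 μCi [³H]thymidine, then phenol/chloroform extracted. 1.5 μg DNA (~20000 cpm) plus analogue at various concentrations in buffer of 25 mM Tris, 4.5 mM KCl, 3 mM MgCl₂, pH 7.6. Incubated 10 min at 37 °C, then centrifuged 2.5 min and supernatant counted.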

In assay [2] the test system is HeLa. Briefly: Ability to inhibit 50% growth of HeLa cells. Type of assay: functional, cell-based. To be noted: Homo sapiens. The essentials: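 HeLa cells grown 2 days, then counted to set the baseline. Analogues added in complete medium for a further 2 days, then cells counted. Growth increase compared with untreated controls. IC50 is the concentration giving a 50% decrease in growth relative to controls.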

Assay [3] relates to Nucleic Acid. Kind of assay: Ability to displace ethidium bromide from double stranded synthetic poly (dG-dC). Type of assay: nucleic-acid assay. The method, boiled down:
as §1

In assay [4] the test system is Nucleic Acid. Kind of assay: Ability to displace ethidium bromide from double stranded synthetic Poly (dA-dT). Type of assay: nucleic-acid assay. The essentials: as §1

As a reminder, the IC50 is the concentration needed to halve the response being measured. A higher IC50 goes with weaker potency in that assay.

For `NCCCCNCCCN` [SPERMIDINE], the IC50 came to 130 µM in the assay with Calf thymus DNA; 1500 µM with HeLa [1]; 100 µM in the assay on HeLa [2]; 300 µM with Nucleic Acid [3]; 110 µM in the assay with Nucleic Acid [4].
For `NCCCNCCCCNCCCN` [SPERMINE] the same measures were 4.3 µM, 70 µM, 50 µM, 6 µM and 2.8 µM.

The record behind these values is ChEMBL document CHEMBL1125175, “Synthesis and DNA-binding properties of polyamine analogues” (J Med Chem, 1991).
